Here are results for four molecules from ChEMBL document CHEMBL4732058, “Development of pyrene-based fluorescent ether lipid as inhibitor of SK3 ion channels” (Eur J Med Chem, 2021).

Structures are written as SMILES. The source made the active and inactive calls. The calls are words filed in the database; no cut-off is given here.

Data set [1] addresses Small conductance calcium-activated potassium channel protein 3 (Rattus norvegicus) (UniProt P70605). The experiment in a line: Inhibition of recombinant rat SK3 expressed in HEK293T cells assessed as reduction in channel current at 10 uM and holding potential at 0 mV by whole cell patch clamp method relative to control. The format is cell-based.
Data set [2] deals with MDA-MB-435. The experiment in a line: Cytotoxicity against human MDA-MB-435 cells at 1 uM incubated for 48 hrs by MTT assay. The following applies: mda-mb-435, 48 h. It counts as cell-based.
Data set [3] is described as follows: Fluorescence property of compound in egg-PC based liposomes assessed as liposomal integration at 0.2 uM added before liposome formation by fluorescence spectra analysis. The format is physicochemical. The following applies: artificial membrane. The gist of the method:
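Pre-insertion: methanol stock (50 mM) added to egg-PC lipids before solvent evaporation, then liposomes formed; final compound 0.2 at lipid 8 or 40 (lipid/compound ratios 40 or 200).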

Data set [4] is described as follows: Fluorescence property of compound in preformed egg-PC based liposomes assessed as liposomal integration at 0.2 uM by fluorescence spectra analysis. The format is physicochemical. Conditions: artificial membrane. The gist of the method: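 Post-insertion: compound from methanol stock (50 mM) added to preformed, sonicated egg-PC liposomes; final compound 0.2 at lipid 8 or 40 (lipid/compound ratios 40 or 200).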

The subject of data set [5] is MDA-MB-435. The experiment in a line: Inhibition of cell migration in human MDA-MB-435 cells expressing SK3 channel at 0.3 uM measured after 24 hrs. It counts as functional. The gist of the method:
(§1)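 Transwell migration through […] pore inserts in 24-well plates, using MDA-MB-435s expressing endogenous SK3 (SK3+) or not (SK3-); DMSO stock 10 mM. Results relative to control, mean ± S.E.M.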

In data set [6] the target is Small conductance calcium-activated potassium channel protein 3 (Homo sapiens) (UniProt Q9UGI6). The experiment in a line: Inhibition of SK3 (unknown origin) assessed as reduction in SK3 expression in presence of proteinase K. The gist of the method: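 Cell-surface expression by proteinase K cleavage: cells incubated with or without […] proteinase K at 37 °C for 30 min, quenched with ice-cold PBS with 6 mM PMSF and 25 mM EDTA; western blot, full-length SK3 75 kDa, surface-cleaved band 55 kDa.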

Data set [7] has as its target Small conductance calcium-activated potassium channel protein 3 (Rattus norvegicus) (UniProt P70605). Kind of data set: Inhibition of recombinant rat SK3 expressed in HEK293 cells assessed as reduction in channel current at 10 uM and holding potential at 0 mV by whole cell patch clamp method relative to control. The format is cell-based.
In data set [8] the test system is MDA-MB-435. The experiment in a line: Inhibition of cell migration in human MDA-MB-435 cells expressing SK3 channel at 1 uM measured after 24 hrs. It counts as functional. The gist of the method:
as §1

Data set [9] has as its system MDA-MB-435. Kind of data set: Inhibition of cell migration in human MDA-MB-435 cells at 1 uM measured after 24 hrs. It counts as functional, cell-based. The gist of the method: as §1
A short description of data set [10]: Drug uptake in plasma membrane of human MDA-MB-231 cells at 1 uM measured after 45 mins by fluorescence imaging analysis. The format is ADME, cell membranes, Cell membrane. Conditions: mda-mb-231, 0.75 h.
Data set [11] can be described thus: Drug uptake in human MDA-MB-231 cells at 1 uM after 2 hrs by fluorescence imaging analysis. The format is ADME, cell-based. Conditions: mda-mb-231, 2 h. The gist of the method: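 Breast cancer cells seeded at 100.000 per 35 mm dish in serum-supplemented DMEM, treated 24 h after seeding; medium swapped to serum-free DMEM before adding compound. Wide-field microscope, 20× oil objective, excitation 340 nm, excimer emission imaged 468–552 nm; same field imaged every 15 min from 60 to 165 min after addition.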

Sequence of Small conductance calcium-activated potassium channel protein 3 (Rattus norvegicus) (P70605 whole entry): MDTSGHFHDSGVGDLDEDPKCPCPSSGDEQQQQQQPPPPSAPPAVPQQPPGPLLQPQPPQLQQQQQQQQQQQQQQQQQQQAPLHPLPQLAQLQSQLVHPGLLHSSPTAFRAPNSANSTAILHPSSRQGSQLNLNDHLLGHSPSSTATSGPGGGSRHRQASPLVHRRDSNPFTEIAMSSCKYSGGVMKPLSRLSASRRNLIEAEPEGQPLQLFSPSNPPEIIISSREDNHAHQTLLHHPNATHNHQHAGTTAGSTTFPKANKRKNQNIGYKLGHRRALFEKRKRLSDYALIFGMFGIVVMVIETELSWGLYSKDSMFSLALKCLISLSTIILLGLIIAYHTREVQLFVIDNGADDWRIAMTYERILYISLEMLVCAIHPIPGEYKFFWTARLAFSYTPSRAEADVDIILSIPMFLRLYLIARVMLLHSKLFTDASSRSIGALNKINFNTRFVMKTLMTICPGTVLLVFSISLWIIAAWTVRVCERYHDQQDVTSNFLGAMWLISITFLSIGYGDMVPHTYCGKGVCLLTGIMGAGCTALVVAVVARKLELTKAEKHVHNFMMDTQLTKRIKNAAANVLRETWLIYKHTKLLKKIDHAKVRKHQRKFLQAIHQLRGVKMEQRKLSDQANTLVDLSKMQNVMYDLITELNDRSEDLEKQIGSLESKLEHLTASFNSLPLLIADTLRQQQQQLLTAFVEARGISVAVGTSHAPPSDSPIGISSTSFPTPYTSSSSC
Sequence of Small conductance calcium-activated potassium channel protein 3 (Homo sapiens) (Q9UGI6 whole entry): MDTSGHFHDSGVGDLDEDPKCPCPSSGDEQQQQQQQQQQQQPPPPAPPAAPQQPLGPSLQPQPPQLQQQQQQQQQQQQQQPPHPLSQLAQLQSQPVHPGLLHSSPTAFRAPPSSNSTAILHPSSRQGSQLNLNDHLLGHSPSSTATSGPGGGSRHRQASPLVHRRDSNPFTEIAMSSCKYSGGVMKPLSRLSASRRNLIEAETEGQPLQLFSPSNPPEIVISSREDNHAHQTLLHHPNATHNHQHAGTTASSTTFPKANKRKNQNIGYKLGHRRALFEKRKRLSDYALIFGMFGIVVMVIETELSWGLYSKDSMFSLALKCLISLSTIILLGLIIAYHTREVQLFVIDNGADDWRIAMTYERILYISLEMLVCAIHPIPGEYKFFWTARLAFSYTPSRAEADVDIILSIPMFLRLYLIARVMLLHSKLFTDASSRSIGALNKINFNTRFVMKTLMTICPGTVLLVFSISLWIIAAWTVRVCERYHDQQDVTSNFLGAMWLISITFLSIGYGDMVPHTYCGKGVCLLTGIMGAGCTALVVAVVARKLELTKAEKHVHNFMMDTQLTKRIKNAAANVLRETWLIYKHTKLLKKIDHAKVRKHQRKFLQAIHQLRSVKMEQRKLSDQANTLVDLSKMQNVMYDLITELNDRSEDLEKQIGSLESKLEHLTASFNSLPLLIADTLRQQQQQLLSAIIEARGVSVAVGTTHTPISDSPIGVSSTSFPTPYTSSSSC

Regarding `COC(COCCCCCCCCCCCCCCCCc1ccc2ccc3cccc4ccc1c2c34)CO[C@@H]1O[C@H](CO)[C@@H](O[C@@H]2O[C@H](CO)[C@H](O)[C@H](O)[C@H]2O)[C@H](O)[C@H]1O` (mixture of isomers), in data set [1], the inhibition (usually the relative decrease from the control value, in per cent) is “inactive”. The results for the Activity result in [2], in [3] and in [4] were “Non-Toxic”, “Active” and “Active”, respectively.
Turning to `CCCCCCCCCCCCCCCCOCC(CO[C@@H]1O[C@H](CO)[C@@H](O[C@@H]2O[C@H](CO)[C@H](O)[C@H](O)[C@H]2O)[C@H](O)[C@H]1O)OC` (stereo not given in full), the inhibition at 0.3 µM in data set [5] came out at 50%. Besides, in data set [6], the inhibition entry is “inactive”. The inhibition in [7] was determined as 73%.
With `COC(COCCCCc1ccc2ccc3cccc4ccc1c2c34)CO[C@@H]1O[C@H](CO)[C@@H](O[C@@H]2O[C@H](CO)[C@H](O)[C@H](O)[C@H]2O)[C@H](O)[C@H]1O` (mixture of isomers), in data set [1], the inhibition result is “inactive”. For the same molecule, the results for the Activity result in data set [2], in data set [3] and in data set [4] were “Non-Toxic”, “Not Active” and “Not Active”, respectively.
Regarding `COC(COCCCCCCCCCCCc1ccc2ccc3cccc4ccc1c2c34)CO[C@@H]1O[C@H](CO)[C@@H](O[C@@H]2O[C@H](CO)[C@H](O)[C@H](O)[C@H]2O)[C@H](O)[C@H]1O` (mixture of isomers), the inhibition at 1 µM in [8] is -32.5%. In addition, the inhibition result in data set [5], in data set [9] and in [6] was “inactive” each time. Also, the Activity entry in data set [2] was “Non-Toxic”; in data set [3], “Active”; in data set [4], “Active”. Also, the Drug uptake entry in [10] and in [11] was “Active” each time.
